Values after ≈ are worked out from the molar mass of the structure shown.
What was measured:
Salmonella typhimurium [1] = assay: Genotoxicity in Salmonella typhimurium TA100 assessed as increase in number of revertants at 1.5 to 5000 ug/plate by Ames test in presence of S9 fraction; type: toxicity, organism-based; conditions: salmonella enterica subsp. enterica serovar typhimurium
How it was run: (§1)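 Ames reverse mutation test by direct plate incorporation in S. typhimurium TA98 and TA100, with or without Aroclor 1254-induced rat liver S9 mix. Compound in DMSO at 1.5–5000 µg/plate, plated in top agar, incubated 37 °C for about 50 h, then revertant colonies counted. Plates were checked for precipitation and cytotoxicity. A positive was a reproducible, dose-related increase in revertants of more than 2-fold.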

Mus musculus [2] = assay: Toxicity in C57BL/J6 db/db mouse assessed as effect on serum lipids at 30 to 100 mg/kg, po; conditions: in vivo
Salmonella typhimurium [3] = assay: Cytotoxicity in Salmonella typhimurium TA100 at 1.5 to 5000 ug/plate in absence of S9 fraction; type: organism-based; conditions: salmonella enterica subsp. enterica serovar typhimurium; how it was run: as §1
[4] = Cmax in male Sprague-Dawley rat at 1000 mg/kg, po measured on day 14; type: ADME, organism-based; parameters: dose 1000 mg/kg, route oral; conditions: in vivo
How it was run: (§2)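 Sprague–Dawley rats, 5 weeks old at arrival, both sexes. Given the compound by oral gavage once daily for 14 days at 0, 250, 500 or 1000 mg/kg/day, with 0.5% methylcellulose as vehicle. Toxicokinetic parameters were determined on Day 1 and Day 14.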

[5] = Tmax in female Sprague-Dawley rat at 250 mg/kg, po measured on day 1; type: ADME, organism-based; parameters: dose 250 mg/kg, route oral; conditions: in vivo
How it was run: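 Sprague–Dawley rats of both sexes, 5 weeks old at arrival, received daily oral gavage at 0, 250, 500 or 1000 mg/kg/day for 14 days. Vehicle was 0.5% methylcellulose at 10 mL/kg. Toxicokinetics were taken on Day 1 and Day 14. Necropsy was by Day 15. Testis was fixed in modified Davidson's fixative, paraffin-sectioned and H&E-stained, with histopathology on control and high-dose groups only.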

Mus musculus [6] = assay: Antidiabetic activity in glucose-treated C57BL/J6 db/db mouse assessed as reduction of glucose AUC at 50 mg/kg, po preincubated for 30 mins followed by glucose challenge measured after 30 to 180 mins by oral glucose tolerance test relative to control; type: functional; parameters: scale not given: the % may be the effect or the level left; conditions: in the assay text read “C57BL/J6 mouse” for “C57BL/J6 db/db mouse”
How it was run: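 Oral glucose tolerance test. Mice: eight-week-old male C57BL/6 or ten-week-old male C57BLKS/J db/db, fasted overnight with water. Compound or 0.5% methylcellulose vehicle given orally, then an oral 2 g/kg glucose challenge 30 min later. Tail-tip blood glucose was read just before and at 30, 60, 90, 120 and 180 min. AUC was calculated from the time–glucose curve; n = 6.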

[7] = Cmax in female Sprague-Dawley rat at 500 mg/kg, po measured on day 14; type: ADME, organism-based; parameters: dose 500 mg/kg, route oral; conditions: in vivo; how it was run: as §2
Canis familiaris = assay: Toxicity in Beagle dog assessed as testicular effect administered repeated dose level of 1000 mg/kg/day, po administered on days 3, 6 and 8 by hematoxylin and eosin staining-based microscopy; type: organism-based, Canis lupus familiaris; parameters: route oral; conditions: in vivo
How it was run: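 Dogs received escalating oral doses of 100, 300 and 1000 mg/kg/day over 8 days (Days 3, 6 and 8 for each dose). Vehicle was 0.5% methylcellulose at 5 mL/kg. Two animals were necropsied at termination, and testes were fixed in modified Davidson's fixative, paraffin-embedded, H&E-stained and examined microscopically.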

Cytochrome P450 2B6 = target: T1, Cytochrome P450 2B6 (Homo sapiens, UniProt P20813); assay: Inhibition of CYP2B6 in human liver microsomes; type: ADME
T1 sequence (P20813 whole entry): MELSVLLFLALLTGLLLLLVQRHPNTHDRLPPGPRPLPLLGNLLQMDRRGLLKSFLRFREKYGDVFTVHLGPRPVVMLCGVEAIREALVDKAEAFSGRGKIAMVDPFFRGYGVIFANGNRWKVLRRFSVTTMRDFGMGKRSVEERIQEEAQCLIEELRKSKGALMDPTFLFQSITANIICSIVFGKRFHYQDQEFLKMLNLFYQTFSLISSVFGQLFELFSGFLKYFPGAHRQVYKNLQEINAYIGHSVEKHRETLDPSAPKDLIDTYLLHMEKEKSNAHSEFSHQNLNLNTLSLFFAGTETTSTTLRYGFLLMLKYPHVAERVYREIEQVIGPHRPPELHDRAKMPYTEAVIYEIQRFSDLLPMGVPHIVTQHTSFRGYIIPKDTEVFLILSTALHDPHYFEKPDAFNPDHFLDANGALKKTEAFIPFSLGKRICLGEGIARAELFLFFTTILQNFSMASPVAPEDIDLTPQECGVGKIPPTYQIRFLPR
How it was run: (§3)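 Pooled human liver microsomes at 0.25 mg/mL, each with a CYP-selective substrate and test compound up to 25 µM, preincubated at 37 °C. It is stopped on ice with ice-cold acetonitrile and centrifuged, and the supernatant is analysed by LC–MS/MS.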

[8] = Aqueous solubility of the compound in phosphate buffer at pH 7.4; type: physicochemical
[9] = AUC (0 to t) in male Sprague-Dawley rat at 250 mg/kg, po measured on day 1; type: ADME, organism-based; parameters: dose 250 mg/kg, route oral; conditions: plasma; how it was run: as §2
[10] = Clearance in Sprague-Dawley rat at 3 mg/kg, iv and 10 mg/kg, po; type: ADME, organism-based; conditions: in vivo
How it was run: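 Male ICR mice and 7-week-old SD rats received a 3 mg/kg intravenous bolus or a 10 mg/kg oral gavage dose. Plasma was deproteinized with acetonitrile (2 volumes) and compound measured by HPLC. Parameters came from noncompartmental analysis.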

[11] = Mean residence time in Sprague-Dawley rat at 3 mg/kg, iv and 10 mg/kg, po; type: ADME, organism-based; conditions: in vivo
How it was run: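 Male ICR mice and 7-week-old SD rats received a 3 mg/kg iv bolus or a 10 mg/kg oral gavage dose. Plasma was precipitated with 2 volumes of acetonitrile and analysed by HPLC. Parameters came from noncompartmental analysis.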

Cytochrome P450 1A2 = target: T2, Cytochrome P450 1A2 (Homo sapiens, UniProt P05177); assay: Inhibition of CYP1A2 in human liver microsomes; type: ADME; how it was run: as §3
T2 sequence (P05177 whole entry): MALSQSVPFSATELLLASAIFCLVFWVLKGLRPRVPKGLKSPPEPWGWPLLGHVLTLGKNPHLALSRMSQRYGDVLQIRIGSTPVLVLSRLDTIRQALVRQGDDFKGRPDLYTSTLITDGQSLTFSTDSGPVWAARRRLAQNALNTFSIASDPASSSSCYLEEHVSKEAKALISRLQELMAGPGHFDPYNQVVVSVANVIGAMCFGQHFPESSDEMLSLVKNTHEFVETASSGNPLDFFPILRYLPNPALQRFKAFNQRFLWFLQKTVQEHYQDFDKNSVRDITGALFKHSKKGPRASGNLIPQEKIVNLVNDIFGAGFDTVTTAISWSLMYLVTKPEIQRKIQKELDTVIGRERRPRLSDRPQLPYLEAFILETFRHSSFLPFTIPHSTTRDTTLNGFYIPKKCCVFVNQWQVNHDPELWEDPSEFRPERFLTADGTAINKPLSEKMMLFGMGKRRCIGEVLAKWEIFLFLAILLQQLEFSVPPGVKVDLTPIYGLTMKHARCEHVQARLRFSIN

Salmonella typhimurium [12] = assay: Cytotoxicity in Salmonella typhimurium TA98 at 1.5 to 5000 ug/plate in absence of S9 fraction; type: organism-based; conditions: salmonella enterica subsp. enterica serovar typhimurium; how it was run: as §1

Cmax [4]: 3090 ng/mL | Tmax [5]: 3.7 h | Cmax [7]: 3920 ng/mL | inhibition (INH) (Cytochrome P450 2B6): Not Active | solubility [8]: 122 µM (≈ 65.5 µg/mL) | AUC(0-t) [9]: 13100 ng·h/mL | clearance [10]: 9.83 mL/min/kg | MRT [11]: 0.37 h | inhibition (INH) (Cytochrome P450 1A2): Not Active
Structure (SMILES): COCCOCn1ccc(NC(=O)c2cc(Oc3ccc(S(C)(=O)=O)cc3)cc(-c3ncccc3C)c2)n1
Activity (Salmonella typhimurium [1]): Non-toxic | Activity (Mus musculus [2]): Non-toxic | Activity (Salmonella typhimurium [3]): Non-toxic | Activity (Mus musculus [6]): 32.3% | Activity (Canis familiaris): Non-toxic | Activity (Salmonella typhimurium [12]): Non-toxic
